Measurements reported in PMC9202693 (The Journal of General Physiology, 2022).
Entries after “also recorded” stand apart in the source; their conditions may differ. Read-outs that look alike come from different tables or passages of the source. Positions of bridges follow the written chain, without caps; N, C: chain ends. Residues, ends and D or L forms follow the SMILES beside them. No end group written: not given here.

Columns and labels:
[1] = system: hNaV1.4; experiment: Selectivity, patch-clamp, hNaV1.4 in human embryonic kidney 293 cells; assay type: cell-based; settings: 150 nM Cm28, 8–20 pulses (2–5 min), n ≥ 3
How it was run: (§1)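 Whole-cell Na+ currents evoked by 15-ms steps to 0 mV every 10 s. Normal Na+-based bath, pH 7.35. Pipette (mM): 10 NaCl, 105 CsF, 10 HEPES, 10 EGTA, pH 7.2. Remaining peak current fraction at 150 nM after 8–20 pulses (2–5 min); mean ± SEM, n ≥ 3. NaV1.4 was recorded in HEK293 cells stably expressing the channel.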

[2] = system: CD4^+ TEM lymphocytes; experiment: LDH cytotoxicity assay; assay type: cell-based, human; settings: for cytotoxicity (LDH): 24 h culture, 1.5 μM Cm28 or 50 nM rMgTx, quiescent or TCR-activated cells, three independent experiments
How it was run: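 CD4+ TEM cells, unstimulated or anti-CD3-stimulated, were cultured 24 h with or without test peptide. Medium samples were mixed with LDH reaction substrate for 30 min in the dark, then stop solution was added. Activity was taken as A490 minus A680, and percent cytotoxicity was calculated against controls. Spontaneous and maximum controls were sterile water and lysis buffer (45 min, 37°C). Positive control: 50 mM NaN3. Three donors, two technical repeats, mean ± SEM.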

[3] = system: hHV1; experiment: Selectivity, patch-clamp, hHV1 in CHO cells; assay type: cell-based, human; settings: 150 nM Cm28, 8–20 pulses (2–5 min), n ≥ 3
How it was run: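 Whole-cell proton current measured with a 1.0-s ramp to +100 mV from Vh −60 mV every 15 s. Bath (mM): 60 Na L-aspartate, 80 MES, 5.5 glucose, 6 MgCl2, pH 7.4. Pipette (mM): 90 Na L-aspartate, 80 MES, 6 MgCl2, 3.3 glucose, pH 6.17. Remaining current fraction (peak I/I0) taken at 150 nM after 8–20 pulses; mean ± SEM, n ≥ 3.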

[4] = system: hKV11.1 (hERG1); experiment: Selectivity, patch-clamp, hKV11.1 in human embryonic kidney 293 cells; assay type: cell-based; settings: 150 nM Cm28, 8–20 pulses (2–5 min), n ≥ 3
How it was run: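 HEK293 cells stably expressing hKV11.1. Pipette (mM): 140 KCl, 2 MgCl2, 10 HEPES, 10 EGTA, pH 7.3. Step to +20 mV (1.25 s) from Vh −80 mV, then −40 mV (2 s), every 30 s. Peak tail current I/I0 at 150 nM after 8–20 pulses; n ≥ 3.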

[5] = biological target: T1, KV1.2 (Homo sapiens, UniProt P16389); experiment: Binding kinetics of Cm28 block of KV1.2; assay type: cell-based
How it was run: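 KV1.2 transiently transfected into CHO cells; GFP-positive cells recorded 24–36 h post-transfection by whole-cell voltage clamp. Normal bath (mM): 145 NaCl, 5 KCl, 2.5 CaCl2, 1 MgCl2, 5.5 glucose, 10 HEPES, pH 7.35. 15-ms pulses to +50 mV from Vh −120 mV every 15 s with 2 nM toxin. Normalized peak current versus time fitted single-exponentially for wash-in/wash-out (τon, τoff); kon, koff from bimolecular model.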

[6] = biological target: T2, KV1.3 (Homo sapiens, UniProt P22001); assay type: cell-based
How it was run: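 PBMCs from healthy donors were cultured 3–6 days in RPMI 1640 with 10% FBS and PHA (2, 5 or 10 µg/ml) to raise KV1.3. Whole-cell currents were evoked by 15-ms pulses to +50 mV from −120 mV every 15 s at 20–25°C, with gravity perfusion. Remaining current fraction was peak I/I0 at equilibrium block. Points (3–5 records each) were Hill-fitted for Kd and H. Perfusion control was 10 mM TEA+; wash-out used toxin-free solution.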

[7] = system: mKCa1.1; experiment: Selectivity, patch-clamp, mKCa1.1 in human embryonic kidney 293 cells; assay type: cell-based; settings: 150 nM Cm28, 8–20 pulses (2–5 min), n ≥ 3
How it was run: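 HEK293 cells stably expressing mKCa1.1 recorded in whole-cell mode in normal bath (145 NaCl, 5 KCl, 2.5 CaCl2, 1 MgCl2, 5.5 glucose, 10 HEPES mM, pH 7.35). Cells depolarized to +100 mV for 600 ms from Vh −100 mV. Peak I/I0 at 150 nM after 8–20 pulses (2–5 min); mean ± SEM, n ≥ 3.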

[8] = system: CD40L expression in CD4^+ TEM lymphocytes; experiment: Expression of CD40L; assay type: cell-based, human
How it was run: (§2)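 CD4+ TEM cells were isolated from healthy-donor PBMCs by negative magnetic selection and held at 1 × 10^6 cells/ml in RPMI 1640 with 10% FBS. They were pre-incubated 30 min with test peptide, then stimulated 24 h at 37°C on plate-bound anti-CD3 (OKT3, 1 µg/well) with toxin kept present. Cells were stained 20 min at 4°C with anti-CD25 and anti-CD154. Gating was FSC/SSC, 10,000 events. MFI was normalized to the stimulated untreated control. Duplicates, three donors.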

[9] = system: hKV1.1; experiment: Selectivity, patch-clamp, hKV1.1 in CHO cells; assay type: cell-based, human
How it was run: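 hKV1.1 (KCNA1, GFP-tagged vector) transiently transfected into CHO cells with Lipofectamine; GFP-positive cells recorded 24–36 h later by whole-cell voltage clamp. Normal bath (mM): 145 NaCl, 5 KCl, 2.5 CaCl2, 1 MgCl2, 5.5 glucose, 10 HEPES, pH 7.35. Remaining current fraction = peak current with/without 150 nM toxin at equilibrium block; mean ± SEM.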

[10] = system: hKV1.5; experiment: Selectivity, patch-clamp, hKV1.5 in CHO cells; assay type: cell-based, human; settings: 150 nM Cm28, 8–20 pulses (2–5 min), n ≥ 3
How it was run: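 Whole-cell KV1.5 currents recorded in normal bath (mM): 145 NaCl, 5 KCl, 2.5 CaCl2, 1 MgCl2, 5.5 glucose, 10 HEPES, pH 7.35. Remaining current fraction calculated as the ratio of peak currents with and without 150 nM test compound after 8–20 repeated depolarizing pulses (2–5 min). Reported as mean ± SEM, n ≥ 3.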

[11] = system: IL2R expression in CD4^+ TEM lymphocytes; experiment: Expression of IL2R; assay type: cell-based, human
How it was run: as §2

[12] = system: hKCa3.1; experiment: Selectivity, patch-clamp, hKCa3.1 in CHO cells; assay type: cell-based, human; settings: 150 nM Cm28, 8–20 pulses (2–5 min), n ≥ 3
How it was run: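 Whole-cell KCa3.1 currents recorded with 150-ms ramps to +50 mV from −120 mV every 10 s. Bath (mM): 145 Na L-aspartate, 5 KCl, 10 HEPES, 5.5 glucose, 2.5 CaCl2, 1 MgCl2, pH 7.4. Pipette (mM): 150 K-Asp, 5 HEPES, 8.5 CaCl2, 1.0 MgCl2, pH 7.22. Peak I/I0 at 150 nM after 8–20 pulses (2–5 min); mean ± SEM, n ≥ 3.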

[13] = biological target: T1, KV1.2; experiment: Voltage dependence of activation; assay type: cell-based; settings: KV1.2, 2 nM Cm28
How it was run: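 CHO cells were transiently transfected with GFP-tagged hKV1.2 and recorded by whole-cell clamp 24–36 h later at 20–25°C. For G-V, 300-ms steps from −70 to +80 mV in 10 mV increments were applied, with tail currents at −120 mV normalized to the maximum. For instantaneous I-V, 200-ms ramps to +50 mV were used. Pulses were given every 15 s. Traces are three-trace averages in control and at equilibrium block.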

[14] = biological target: T1, KV1.2; experiment: Whole-cell patch-clamp block of KV1.2 current, transiently transfected CHO cells; assay type: cell-based
How it was run: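 hKV1.2 was expressed transiently in CHO cells, and GFP-positive cells were recorded 24–36 h after transfection. Whole-cell currents were evoked by 15-ms pulses to +50 mV from −120 mV every 15 s at 20–25°C, with leak below 10%, using gravity perfusion. RCF was peak I/I0 at equilibrium block.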

[15] = biological target: T2, KV1.3; experiment: Binding kinetics of Cm28 block of KV1.3; assay type: cell-based
How it was run: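 Activated human peripheral T lymphocytes (PHA-stimulated PBMCs) recorded by whole-cell voltage clamp in normal Na+-based bath, pH 7.35. 15-ms pulses to +50 mV from Vh −120 mV every 15 s. Wash-in and wash-out time courses of normalized peak current fitted with single exponentials. 1/τon and 1/τoff versus toxin concentration fitted by linear regression to give kon and koff, assuming simple bimolecular binding.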

[16] = system: hNaV1.5; experiment: Selectivity, patch-clamp, hNaV1.5 in CHO cells; assay type: cell-based, human; settings: 150 nM Cm28, 8–20 pulses (2–5 min), n ≥ 3
How it was run: as §1

[17] = system: KV channels; settings: ref Bartok et al., 2014, cited from earlier work
[18] = system: CD4^+ TEM lymphocytes; experiment: Cell viability, Zombie NIR flow cytometry; assay type: cell-based, human; settings: 24 h culture, 1.5 μM Cm28 or 50 nM rMgTx, quiescent or TCR-activated cells, three independent experiments
[19] = 1.5 µM Cm28, anti-CD3–activated, 24 h
[20] = US + Cm28 (1.5 µM), not exposed to anti-CD3
[21] = 5 nM rMgTx, 30 min pre-incubation, 24 h anti-CD3 stimulation, decreased to

T2 sequence (P22001 whole entry, the tested form may be a part): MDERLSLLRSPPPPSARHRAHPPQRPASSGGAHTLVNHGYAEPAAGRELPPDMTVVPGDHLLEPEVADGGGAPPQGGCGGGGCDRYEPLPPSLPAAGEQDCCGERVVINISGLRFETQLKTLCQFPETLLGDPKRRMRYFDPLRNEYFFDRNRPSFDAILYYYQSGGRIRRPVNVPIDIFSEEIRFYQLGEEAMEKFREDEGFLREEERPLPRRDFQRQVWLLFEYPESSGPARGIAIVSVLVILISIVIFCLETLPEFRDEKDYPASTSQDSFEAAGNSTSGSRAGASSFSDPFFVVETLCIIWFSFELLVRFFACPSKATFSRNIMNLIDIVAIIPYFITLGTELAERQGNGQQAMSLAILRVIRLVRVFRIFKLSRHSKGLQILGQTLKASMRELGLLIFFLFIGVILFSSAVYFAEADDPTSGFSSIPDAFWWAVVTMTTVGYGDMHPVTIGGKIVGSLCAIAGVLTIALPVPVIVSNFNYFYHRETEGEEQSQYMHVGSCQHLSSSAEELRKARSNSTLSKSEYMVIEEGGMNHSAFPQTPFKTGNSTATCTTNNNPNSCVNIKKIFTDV
T1 sequence (P16389 whole entry): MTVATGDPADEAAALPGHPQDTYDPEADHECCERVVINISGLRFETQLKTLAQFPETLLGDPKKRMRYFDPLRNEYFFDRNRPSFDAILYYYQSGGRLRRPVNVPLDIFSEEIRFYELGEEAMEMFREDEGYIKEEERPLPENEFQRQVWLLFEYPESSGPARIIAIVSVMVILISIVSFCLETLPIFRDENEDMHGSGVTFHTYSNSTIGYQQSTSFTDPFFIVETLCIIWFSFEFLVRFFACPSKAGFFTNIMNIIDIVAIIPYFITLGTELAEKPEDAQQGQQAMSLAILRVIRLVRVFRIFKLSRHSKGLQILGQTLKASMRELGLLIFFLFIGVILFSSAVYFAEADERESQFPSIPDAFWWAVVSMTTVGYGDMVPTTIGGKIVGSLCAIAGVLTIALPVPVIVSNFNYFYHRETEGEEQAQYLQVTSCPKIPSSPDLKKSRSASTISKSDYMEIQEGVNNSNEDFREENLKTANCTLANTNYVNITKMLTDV

CC(C)[C@@H]1NC(=O)[C@@H]2CSSC[C@H](NC(=O)[C@@H](N)CCCCN)C(=O)N[C@@H](CCCNC(=N)N)C(=O)N[C@@H](CCC(=O)O)C(=O)N[C@H]3CSSC[C@H](NC(=O)[C@H](CCCCN)NC(=O)CNC(=O)[C@H](CC(N)=O)NC1=O)C(=O)N[C@@H](C(C)C)C(=O)N[C@H](C(=O)N1CCC[C@H]1C(=O)N[C@@H](C)C(=O)O)CSSC[C@H](NC(=O)[C@H](CO)NC(=O)[C@@H]1CCCN1C(=O)[C@H](CO)NC(=O)[C@H]([C@@H](C)O)NC(=O)[C@H](CC(N)=O)NC(=O)CNC3=O)C(=O)N[C@@H](Cc1ccc(O)cc1)C(=O)N[C@@H](Cc1ccccc1)C(=O)N[C@@H](CO)C(=O)NCC(=O)N[C@@H](CC(N)=O)C(=O)N2 [Cm28] (H-KCRECGNTSPSCYFSGNCVNGKCVCPA-OH; disulfide 2-18, 5-23, 12-25; N-terminus assumed)
inhibition of NaV1.4 [1]: did not inhibit | cytotoxicity (LDH) [2]: < 1% | inhibition of hHV1 [3]: did not inhibit | inhibition of KV11.1 [4]: did not inhibit | koff [5]: 0.0013 s⁻¹ | kon [5]: 1.1e+06 M⁻¹ s⁻¹ | Hill coefficient (H) ([6]; KV1.3, Hill fit of dose-response, n = 3–5): 0.93 | inhibition at 0.002 µM ([6]; read-out: inhibition of current at block equilibrium): ~58% | time for 90% recovery from block ([6]; wash-out with toxin-free solution after 2 nM Cm28): 10 min | inhibition of KCa1.1 [7]: did not inhibit | CD40L expression in activated cells [8, 19]: strongly inhibited; also recorded: significantly reduced | CD40L expression in unstimulated cells [8, 20]: no change | reduction of KV1.1 current ([9]; 150 nM Cm28, equilibrium block): ~27% | fold less affinity for KV1.1 (vs KV1.2 and KV1.3) ([9]; compared with KV1.2 and KV1.3): ~400 fold | inhibition of KV1.1 ([9]; text of Discussion, high concentration ∼100× of Kd for KV1.3): did not inhibit | inhibition of KV1.5 [10]: did not inhibit | IL2R expression in activated cells [11, 19]: strongly inhibited; also recorded: significantly reduced | IL2R expression in unstimulated cells [11, 20]: no change | inhibition of KCa3.1 [12]: did not inhibit | shift in G-V curve / activation threshold [13]: did not introduce any substantial shift in the G-V curve of KV1.2 | Hill coefficient (H) ([14]; KV1.2, Hill fit of dose-response, n = 3–5): 1.04 | recovery from block, % of control current ([14]; wash-out with toxin-free solution after 2 nM Cm28, took several minutes): ~85% | koff [15]: 0.0028 ± 0.000215 s⁻¹ | kon [15]: 1.3e+06 M⁻¹ s⁻¹ | inhibition of NaV1.5 [16]: did not inhibit

[N-]=[N+]=[N-].[Na+] [NaN3, sodium azide]
cytotoxicity (LDH), positive control ([2]; 50 mM NaN3): 15%

CC[N+](CC)(CC)CC.[Cl-] [TEA^+, reference compound]
inhibition in peak current, perfusion control ([6]; 10 mM TEA^+, KV1.3): ~50%

ChTx [reference compound]
inhibition in peak current, perfusion control ([14]; 14 nM ChTx, KV1.2): ~50% | block of KV1.x channel subtypes [17]: blocks more than one KV1.x channel subtypes with high affinity

MgTx (TIINVKCTSPKQCLPPCKAQFGQSAGAKCMNGKCKCYPH; UniProt P40755 1-39, looked up)
block of KV1.x channel subtypes [17]: blocks more than one KV1.x channel subtypes with high affinity | block of KV1.x channel subtypes ([17]; listed as margatoxin): blocks different KV channels

rMgTx (TIINVKCTSPKQCLPPCKAQFGQSAGAKCMNGKCKCYPH; ends and bridges not checked; cysteine pairing not given here; UniProt P40755 1-39, looked up) [reference compound]
cytotoxicity (LDH) [2]: < 2% | CD40L expression, normalized to stimulated non-treated control [8, 21]: ~51% | IL2R expression, normalized to stimulated non-treated control [11, 21]: ~48% | viable cells [18]: ≥ 90%
